Sampled rows, rich in hits. Any-hit rate of the full collection: about 3.8%.
OX1R antag-1 = blocks the human orexin 1 receptor; OX1R-expressing cells, FRET antagonist read-out; inhibition, % at 6.6 µM; hit rate 1.8% among 330,000; O43613; in the data active means inhibition mostly above about 38%, no sharp cut-off; inactive means mostly below about 40%
Target sequence (O43613 whole entry, looked up): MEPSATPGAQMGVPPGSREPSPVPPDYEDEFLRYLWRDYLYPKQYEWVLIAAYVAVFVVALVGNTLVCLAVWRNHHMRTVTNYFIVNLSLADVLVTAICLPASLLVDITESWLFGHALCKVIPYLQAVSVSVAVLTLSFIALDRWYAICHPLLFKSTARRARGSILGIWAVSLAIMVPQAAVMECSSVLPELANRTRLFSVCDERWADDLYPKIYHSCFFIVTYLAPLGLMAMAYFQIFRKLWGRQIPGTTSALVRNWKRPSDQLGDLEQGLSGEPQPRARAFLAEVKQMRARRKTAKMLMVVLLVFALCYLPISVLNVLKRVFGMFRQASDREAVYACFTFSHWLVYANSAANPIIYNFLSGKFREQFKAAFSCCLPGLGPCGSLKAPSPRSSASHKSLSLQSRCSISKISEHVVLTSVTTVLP
OX1R antag-2 = human HCRTR1 antagonism. O43613. CHO/OX1R cells, Fluo-8 calcium fluorescence, orexin A. inhibition, % at 5 µM. hit rate 0.43% among 330,000;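 active means inhibition above its plate's threshold, mean inhibition of all tested compounds on the plate plus 3 SD, cut at about 37% in these data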
MPTP inh = blocks calcium-induced mitochondrial swelling | hit rate 1.4% among 360,000 | inhibition, % at 10 µM | isolated mouse mitochondria, Ca2+ swelling absorbance, 30 min;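 active means inhibition of 50% or more, scaled per plate between neutral and stimulator controls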
GPR7 antagonist = blocks human GPR7 receptor signaling | GPR7-expressing cells, fluorescence antagonist assay | P48145 | hit rate 1.1% among 290,000 | inhibition, % at 4.4 µM | AID 1861; in the data active means inhibition above about 16%, passing the limit was not always enough;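 further: cells stimulated with the agonist NPW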
CHO parental Ca = counter-screen: ATP calcium response change in parental CHO cells | hit rate 0.63% among 330,000 | parental CHO-K1, ATP-induced calcium, Fluo-8 fluorescence | inhibition, % at 5.6 µM;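 active means inhibition above that plate's mean sample inhibition plus 3 SD, cut at about 26% in these data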
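Test system: untransfected parental CHO cell line; also added: ATP stimulus; dosing: 5.6 µM, single dose; signal: calcium-sensitive Fluo-8 fluorescence; measure: percent inhibition of ATP-evoked calcium rise, normalized to controls; benchmarks: low control ATP plus DMSO, high control DMSO only; replication: one well per compound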
GPR7 antag conf = confirmation of human GPR7 antagonists | shares compounds with GPR7 antagonist | hit rate 52% among 2,400 | inhibition, % at 4.4 µM | AID 1952 | GPR7-expressing cells, calcium fluorescence antagonist mode; in the data active means inhibition above about 24%;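 further: stimulated with the GPR7 agonist NPW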
MCHR1 antagonist = counter-screen for GPR7 antagonists: antagonists of human MCHR1. shares compounds with GPR7 antagonist. MCHR1-expressing cells, fluorescence antagonist assay. inhibition, % at 4.4 µM. hit rate 62% among 2,400. AID 2148; in the data active means inhibition above about 22%
A number is an active result; . = inactive; / = no result given.

SMILES	OX1R antag-1	OX1R antag-2	MPTP inh	GPR7 antagonist	CHO parental Ca	GPR7 antag conf	MCHR1 antagonist
COc1ccc2c(c1OC)C(=O)N(c1ccc(C)cc1)C2	.	.	.	23	.	.	.
O=C(Nc1ccc(NC(=O)c2ccc(Cl)c(S(=O)(=O)N3CCOCC3)c2)cc1)c1ccccc1	.	.	.	.	.	/	/
CCOC(=O)CSC1=NC(=O)/C(=C/c2ccc(OC)cc2)S1	.	.	.	29.4	.	72.3	72.2
COC(=O)c1cc(NC(=O)Cc2ccccc2[N+](=O)[O-])cc(C(=O)OC)c1	.	.	.	.	.	/	/
Cc1ccc(CCNC(=O)CN(c2cc(C)cc(C)c2)S(=O)(=O)c2c(C)noc2C)cc1	.	.	.	.	.	/	/
Cc1cc(C)cc(NC(=O)C(Sc2ncnc3ccccc23)c2ccccc2)c1 (configuration not stated)	.	.	.	.	.	/	/
COc1ccccc1CC(=O)N1CCN(c2cccc(C(F)(F)F)c2)CC1	.	.	.	26.4	.	37.9	37.9
Cc1cc(C)nc(NN2C(=O)/C(=C/c3ccccc3)SC2=S)n1	.	.	.	.	.	/	/
Nc1sc(Cc2ccccc2)cc1C(=O)NC1CCCCC1	/	/	.	/	/	/	/
Cc1nnc2c3ccccc3c(-c3ccc(O)cc3)nn12	.	.	.	.	.	/	/
CCOC(=O)CC(NC(=O)CCc1c(C)nc2ncnn2c1C)c1ccc(OC(C)C)cc1 (configuration not stated)	.	.	.	.	.	/	/
O=C(CSc1nnnn1-c1cccc2c1CCCC2)NC1CCCC1	.	.	.	33.7	.	.	25.9
CN1CCC(NCCC(c2ccc(F)cc2)c2ccc(Cl)cc2)CC1 (configuration not stated)	/	/	.	46.7	/	42.8	40.8
CCCCN1C(=O)C(NC(C)=O)c2ccccc21 (configuration not stated)	.	.	.	26	.	.	.
O=C(OC1CCN(c2ccc([N+](=O)[O-])cc2)CC1)c1ccccc1	.	.	.	29.4	.	47.3	68.2
C/C(=N\NC(=O)CNC(=O)c1ccco1)c1ccc(Br)cc1	.	.	.	24.1	.	.	.
CCOC(=O)c1cc2ccccc2n1CCN(CC)CC	.	.	.	31	.	.	.
O=C(Nc1ccc(Cl)cc1)C1CC(=O)n2c(nc3ccccc32)N1 (configuration not stated)	.	.	.	23	.	.	.
Cc1ccc(C)c(SCC(=O)Nc2cccc(S(=O)(=O)NC3=NCCCCC3)c2)c1	.	.	.	.	.	/	/
COc1ccc(/C=C2\SC(N)=NC2=O)cc1	/	/	.	.	/	/	/
O=C(COC(=O)c1cc(S(=O)(=O)N2CCOCC2)c(Cl)cc1Cl)c1ccc[nH]1	.	.	.	/	.	/	/
Cc1cc(C)c(OCC(=O)Nc2ccccc2N2CCOCC2)c(C)c1	.	44	.	26	41	59	70
Cc1ccc(NC(=O)CN(C)C(=O)Cn2ccsc2=N)cc1	.	.	.	.	.	/	/
CC1CCCN(Cc2ccc(OCc3ccccc3)cc2)C1 (configuration not stated)	.	.	.	.	.	/	/
CSc1ccc(/C=C(\C#N)C(=O)NC2CCCCC2C)cc1 (configuration not stated)	.	.	.	.	.	/	/
SMILES	OX1R antag-1	OX1R antag-2	MPTP inh	GPR7 antagonist	CHO parental Ca	GPR7 antag conf	MCHR1 antagonist
O=C(c1cnccn1)N(Cc1cccs1)C1(C(=O)NC2CCCC2)CCCCC1	.	.	.	26.3	.	37.2	.
O=[N+]([O-])c1ccc(C[n+]2ccccc2)cc1	.	.	.	/	.	/	/
O=[N+]([O-])c1ccc2nc(-c3ccccc3[N+](=O)[O-])[nH]c2c1	.	.	.	25.0	.	.	.
O=C(CSCC(=O)NC1CC1)Nc1ccccc1	.	.	.	.	.	/	/
C(=N/n1c2ccccc2c2ccccc21)/c1ccco1	.	.	.	26	.	.	.
O=C(CSc1cccc(C(F)(F)F)c1)N1CCN(S(=O)(=O)c2ccccc2)CC1	.	.	.	34.0	.	.	.
CC(NCc1ccc(-c2ccccc2)cc1)C(O)c1ccccc1 (configuration not stated)	.	.	.	31	.	25	51
O=c1cc(-c2ccccc2)nc2c(Cl)cc(Cl)cn12	/	/	.	/	/	/	/
